Experimental data gathered from unrelated publications.
Compare with care: the assays were run in different laboratories.
Effect on: enzyme activity
Mode: inhibitor
CDK2 with cyclin A: Cyclin-dependent kinase 2, with cyclin A (CDK2, Homo sapiens, UniProt P24941)
CDK2: Cyclin-dependent kinase 2 (CDK2, Homo sapiens, UniProt P24941)

| SMILES | target | assay | conditions | inhibition |
| --- | --- | --- | --- | --- |
| COc1cc(-c2cc(-c3ccc(N4CCNCC4)cc3)cnc2N)cc(OC)c1OC | CDK2 with cyclin A |  | 1 µM | 2% |
| Cn1cnc(Br)c1C1=CN(c2ncnc3[nH]cnc23)CCS1 | CDK2 | radiometric | 50 nM | 20.5% |
| Nc1nc(Nc2ccc(S(N)(=O)=O)cc2)sc1C(=O)c1ccccc1[N+](=O)[O-] | CDK2 |  | 0.1 µM | 95 to 96% |
| CN(C)C1CCN(CC#Cc2nn(C3CCCC3)c3nc(NCc4ccccc4)ncc23)C1 (stereo not shown) | CDK2 with cyclin A | FRET | 10 µM | 4% |
| Cn1cncc1C1=CN(c2ncnc3[nH]cnc23)CCS1 | CDK2 | radiometric | 50 nM | 12.6% |
| CS(=O)(=O)Nc1cccc(-c2csc(NC(=O)CSc3nc4nccnc4c(=O)n3CCc3ccccc3)n2)c1 | Cyclin-dependent kinase 2, with cyclin O (CDK2, Homo sapiens, UniProt P24941) |  | 10 µM | 8% |
| CNc1cccc2cc(C(=O)Nc3ccc(C(=O)O)cc3)c(=O)[nH]c12 | CDK2 |  | 10 µM | -0.24% |
| C=CC(=O)Nc1cc(Nc2nccc(Nc3cc(Cl)c(F)cc3C(C)(C)O)n2)c(OC)cc1N1CC[C@@H](N(C)C)C1 | CDK2 with cyclin A |  | 1 µM | -13% |
| CN1CC(Oc2cnc(C#N)cc2-c2ccn3nc(NC(=O)C4CC4)cc3c2)C1 | CDK2 with cyclin A |  | 1 µM | 0% |
| CCCS(=O)(=O)Nc1ccc(F)c(C(=O)c2c[nH]c3ncc(-c4ccc(Cl)cc4)cc23)c1F | CDK2 with cyclin A |  | 1 µM | < 10% |
| CC/C(=N\NC(=O)NCc1cccc(O)c1)c1ccc(O)c(C)c1O | Cyclin-dependent kinase 2, with cyclin A2 (CDK2, Homo sapiens, UniProt P24941) |  | 0.1 µM | 0.5% |
| COc1cc2ncnc(Nc3ccc(Oc4ccccc4)cc3C)c2cc1OC | CDK2 with cyclin A |  | 1 µM | -14% |
| CNC(=O)c1ccccc1Nc1cc(Nc2ccc(N3CCOCC3)cc2OC)ncc1C(F)(F)F | CDK2 |  | 1 µM | > 50% |
